Results on 13 compounds are retold here after ChEMBL document CHEMBL1134639, “Conformationally restricted analogues of 1N,14N-bisethylhomospermine (BE-4-4-4): synthesis and growth inhibitory effects on human prostate cancer cells” (2001).

Assay type in all cases: functional
Assay [1] concerns DU-145. Put plainly: Inhibition of cell growth was determined in DU145 cell line of human prostate tumor using MTT assay, on day 6 after treatment. To be noted: read-out: ID50 (the source's name). The procedure, abridged:
(§1)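 MTT growth assay on human prostate tumour cells seeded in microtitre plates and incubated overnight at 37 °C in humidified 95% air/5% CO₂. Diluted drug stocks were added to the middle 8 columns, with buffer controls in the outer columns. Each concentration was run in quadruplicate. ID₅₀ is the concentration giving 50% growth inhibition on day 6 of treatment.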

The subject of assay [2] is LNCaP. The assay is described as follows: Inhibition of cell growth was determined in LNCaP cell line of Human prostate tumor using MTT assay, on day 6 after treatment. Particulars: read-out: ID50 (the source's name). The procedure, abridged: as §1
(Formazan colour is commonly taken as a measure of viable cells.)

Assay [3] concerns PC-3. Put plainly: Inhibition of cell growth was determined in PC-3 cell line of human prostate tumor using MTT assay, on day 6 after treatment. To be noted: read-out: ID50 (the source's name). Put shortly: as §1
In assay [4] the test system is DuPro. Put plainly: Inhibition of cell growth was determined in DUPRO cell line of human prostate tumor using MTT assay, on day 6 after treatment. To be noted: read-out: ID50 (the source's name). Put shortly:
as §1

The subject of assay [5] is LNCaP. Put plainly: Inhibition of cell growth was determined in LNCaP cell line of human prostate tumor using MTT assay, on day 6 after treatment. To be noted: 144 h, read-out: ID50 (the source's name). The procedure, abridged: as §1

Structures are written as SMILES. Where only a bound is given, the exact number is not on record here.

As to `CCNC/C=C\CNCCCCNC/C=C\CNCC`, the IC50 in assay [1] (Homo sapiens, DU-145, 144 h) was found to be 130 nM; in assay [2] (Homo sapiens, LNCaP, 144 h), 3000 nM; in assay [3] (Homo sapiens, PC-3, 144 h), 700 nM.

Take `CCNCCCCNCC1CCC1CNCCCCNCC` (stereo in doubt; 10): the figures for the IC50 in assay [4] and in assay [2] were 80 nM and 210 nM, respectively.

Regarding `CCNCCCCNCC1CC1CNCCCCNCC` (stereo in doubt; 7), the IC50 in assay [1] (Homo sapiens, DU-145, 144 h) was 20 nM; in assay [2] (Homo sapiens, LNCaP, 144 h) it was 170 nM; in assay [3] (Homo sapiens, PC-3, 144 h) it was 1400 nM.

In the case of `CCNC/C=C\CNC/C=C\CNC/C=C\CNCC`, the IC50 in assay [2] (Homo sapiens, LNCaP, 144 h) stood at 770 nM.

For the compound `CCNC/C=C\CNCCCCNCCCCNCC`, the IC50 in assay [2] (Homo sapiens, LNCaP, 144 h) came out at 210 nM.

Take `CCNCCCCNCC1CC1CNCCCCNCC` (stereo in doubt; 4): the IC50 in assay [4] turned out to be 59 nM; in assay [1], 16 nM; in assay [2] it was 210 nM; in assay [3], 1600 nM.

Take `CCNCCCCNCC#CCNCCCCNCC`: the IC50 is 3200 nM in assay [4] (144 h); 2200 nM in assay [2] (Homo sapiens, LNCaP, 144 h); greater than 31200 nM in assay [3] (PC-3, 144 h).

`CCNCCCCNCCCCNCCCCNCC` [DIETHYLHOMOSPERMINE]: the IC50 in assay [4] (Homo sapiens, DuPro, 144 h) came to 200 nM; in assay [1] (Homo sapiens, DU-145, 144 h) it was 30 nM; in assay [3] (Homo sapiens, PC-3, 144 h) it was 700 nM; in assay [5], 100 nM.

In the case of `CCNC/C=C\CNC/C=C\CNCCCCNCC`, the IC50 in assay [2] (Homo sapiens, LNCaP, 144 h) is 690 nM; in assay [3] (Homo sapiens, PC-3, 144 h) it was greater than 31200 nM.

`CCNCCCCNC/C=C\CNCCCCNCC`: the IC50 is 30 nM in assay [1] (Homo sapiens, DU-145, 144 h); 65 nM in assay [2] (Homo sapiens, LNCaP, 144 h); greater than 31200 nM in assay [3] (Homo sapiens, PC-3, 144 h).

Consider `CCNCCCCNCC1CCC1CNCCCCNCC` (stereo in doubt; 13), for which the IC50 in assay [4] is 300 nM; in assay [1] (Homo sapiens, DU-145, 144 h) it was 21 nM; in assay [2], 700 nM; in assay [3] (Homo sapiens, PC-3, 144 h), 4700 nM.

With `CCNCCCCNC/C=C/CNCCCCNCC`, the IC50 in assay [1] (Homo sapiens, DU-145, 144 h) was found to be 220 nM; in assay [2] (Homo sapiens, LNCaP, 144 h) it was 497 nM.

Regarding `CCNCCCCNCc1ccccc1CNCCCCNCC`, the IC50 was greater than 31200 nM in assay [4] (Homo sapiens, DuPro, 144 h); greater than 31200 nM in assay [2] (Homo sapiens, LNCaP, 144 h); greater than 31200 nM in assay [3] (Homo sapiens, PC-3, 144 h).
